Reference: ChEMBL document CHEMBL1135543, “Alpha(1)-adrenoceptor antagonists. 4. Pharmacophore-based design, synthesis, and biological evaluation of new imidazo-, benzimidazo-, and indoloarylpiperazine derivatives” (J Med Chem, 2002)

Assays:
[1] = molecular target: T1, Adrenergic receptor alpha-1 (Rattus norvegicus, UniProt P15823+P23944+P43140); experiment: Intrinsic activity against Alpha-1 adrenergic receptor expressed as displacement of [3H]prazosin from rat cerebral cortex membrane in the presence of 1 nM GTP; type: tissue-based
T1 sequence (P15823 whole entry): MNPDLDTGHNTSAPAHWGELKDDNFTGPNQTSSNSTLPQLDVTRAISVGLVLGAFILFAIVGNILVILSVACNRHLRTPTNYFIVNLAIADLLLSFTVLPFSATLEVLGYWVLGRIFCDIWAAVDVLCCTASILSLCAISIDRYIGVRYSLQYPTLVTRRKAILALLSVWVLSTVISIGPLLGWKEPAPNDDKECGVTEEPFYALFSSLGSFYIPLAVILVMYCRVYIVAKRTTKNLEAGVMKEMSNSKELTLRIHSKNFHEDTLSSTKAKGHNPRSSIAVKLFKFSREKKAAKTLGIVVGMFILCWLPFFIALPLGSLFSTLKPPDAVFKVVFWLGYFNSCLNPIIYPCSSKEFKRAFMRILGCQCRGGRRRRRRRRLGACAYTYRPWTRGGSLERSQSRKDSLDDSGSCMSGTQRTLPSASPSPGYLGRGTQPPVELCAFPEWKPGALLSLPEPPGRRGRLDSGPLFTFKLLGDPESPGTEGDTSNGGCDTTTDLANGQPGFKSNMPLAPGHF
T1 sequence (P23944 whole entry): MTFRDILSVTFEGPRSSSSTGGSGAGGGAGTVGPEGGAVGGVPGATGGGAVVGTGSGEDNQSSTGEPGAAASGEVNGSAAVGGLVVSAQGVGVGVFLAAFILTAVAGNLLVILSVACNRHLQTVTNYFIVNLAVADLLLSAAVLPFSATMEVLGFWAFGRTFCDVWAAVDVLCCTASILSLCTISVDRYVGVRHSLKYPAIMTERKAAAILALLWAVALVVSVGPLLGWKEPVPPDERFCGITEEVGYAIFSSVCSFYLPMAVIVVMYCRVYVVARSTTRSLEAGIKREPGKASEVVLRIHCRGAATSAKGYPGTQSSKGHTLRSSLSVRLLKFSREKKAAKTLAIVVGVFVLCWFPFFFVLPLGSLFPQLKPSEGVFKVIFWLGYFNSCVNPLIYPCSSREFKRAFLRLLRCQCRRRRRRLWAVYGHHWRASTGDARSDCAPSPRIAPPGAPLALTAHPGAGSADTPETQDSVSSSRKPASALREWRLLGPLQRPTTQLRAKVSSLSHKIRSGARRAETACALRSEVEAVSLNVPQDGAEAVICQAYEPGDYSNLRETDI
T1 sequence (P43140 whole entry): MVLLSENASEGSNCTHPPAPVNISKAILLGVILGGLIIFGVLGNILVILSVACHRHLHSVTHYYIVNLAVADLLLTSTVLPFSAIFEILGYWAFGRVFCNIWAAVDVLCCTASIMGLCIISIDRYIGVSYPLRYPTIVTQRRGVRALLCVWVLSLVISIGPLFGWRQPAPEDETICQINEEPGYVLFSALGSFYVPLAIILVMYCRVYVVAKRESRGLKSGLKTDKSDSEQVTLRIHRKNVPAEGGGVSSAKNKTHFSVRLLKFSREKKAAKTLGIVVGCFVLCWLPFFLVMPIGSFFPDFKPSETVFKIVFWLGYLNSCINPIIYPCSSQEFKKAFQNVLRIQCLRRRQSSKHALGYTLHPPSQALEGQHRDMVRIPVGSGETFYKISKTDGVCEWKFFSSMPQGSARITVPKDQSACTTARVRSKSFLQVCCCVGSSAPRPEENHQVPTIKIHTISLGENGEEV
How it was run: (§1)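 [3H]prazosin competition on rat cerebral cortex membranes, run with and without GTP (1 nM in table footnote, 1 mM in text). The GTP shift is the ratio of the affinity constant with GTP to that without. Values are means ± SEM of three experiments.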

[2] = molecular target: T2, Adrenergic receptor alpha-2 (Rattus norvegicus, UniProt P22086+P19328+P22909); experiment: Binding affinity against Alpha-2 adrenergic receptor by displacing [3H]rauwolscine radioligand in rat cortex membrane; type: cell membranes, Brain
T2 sequence (P22086 whole entry): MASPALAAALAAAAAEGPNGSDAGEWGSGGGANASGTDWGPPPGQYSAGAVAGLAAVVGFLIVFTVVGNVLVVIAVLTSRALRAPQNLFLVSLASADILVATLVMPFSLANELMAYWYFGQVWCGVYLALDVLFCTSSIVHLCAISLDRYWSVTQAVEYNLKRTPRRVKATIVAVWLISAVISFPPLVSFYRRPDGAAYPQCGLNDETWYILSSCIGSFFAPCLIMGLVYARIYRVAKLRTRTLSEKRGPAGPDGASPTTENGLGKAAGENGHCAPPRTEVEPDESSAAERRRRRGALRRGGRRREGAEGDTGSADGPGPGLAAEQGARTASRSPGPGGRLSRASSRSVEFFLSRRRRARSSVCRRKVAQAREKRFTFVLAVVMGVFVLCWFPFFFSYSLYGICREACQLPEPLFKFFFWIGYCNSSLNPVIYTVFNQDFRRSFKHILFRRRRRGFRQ
T2 sequence (P19328 whole entry): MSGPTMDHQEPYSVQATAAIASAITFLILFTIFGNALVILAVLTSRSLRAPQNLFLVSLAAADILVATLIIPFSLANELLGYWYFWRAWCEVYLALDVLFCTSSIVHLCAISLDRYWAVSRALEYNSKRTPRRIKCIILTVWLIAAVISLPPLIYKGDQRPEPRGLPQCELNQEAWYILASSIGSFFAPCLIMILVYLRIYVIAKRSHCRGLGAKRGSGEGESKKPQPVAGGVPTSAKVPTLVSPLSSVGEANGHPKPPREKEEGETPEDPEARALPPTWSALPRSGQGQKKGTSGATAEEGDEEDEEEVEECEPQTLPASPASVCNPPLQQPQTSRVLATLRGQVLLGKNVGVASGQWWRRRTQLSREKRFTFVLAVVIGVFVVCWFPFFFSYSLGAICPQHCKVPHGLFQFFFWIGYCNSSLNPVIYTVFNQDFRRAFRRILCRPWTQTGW
T2 sequence (P22909 whole entry): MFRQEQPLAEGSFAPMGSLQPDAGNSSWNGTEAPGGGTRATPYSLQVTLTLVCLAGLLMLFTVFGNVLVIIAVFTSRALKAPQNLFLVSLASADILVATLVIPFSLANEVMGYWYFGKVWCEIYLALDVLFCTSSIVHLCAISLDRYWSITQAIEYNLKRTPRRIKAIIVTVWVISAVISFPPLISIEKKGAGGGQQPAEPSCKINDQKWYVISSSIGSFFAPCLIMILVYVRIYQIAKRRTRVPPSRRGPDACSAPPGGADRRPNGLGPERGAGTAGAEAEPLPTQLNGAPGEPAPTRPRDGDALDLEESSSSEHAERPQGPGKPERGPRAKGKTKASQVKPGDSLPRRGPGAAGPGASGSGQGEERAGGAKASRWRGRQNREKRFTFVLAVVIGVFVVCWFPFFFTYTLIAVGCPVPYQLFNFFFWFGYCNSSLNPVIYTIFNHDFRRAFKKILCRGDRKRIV

[3] = molecular target: T3, 5-hydroxytryptamine receptor 1A (Rattus norvegicus, UniProt P19327); experiment: Binding affinity against 5-hydroxytryptamine 1A receptor by displacing [3H]8-OH-DPAT radioligand in rat cortex membrane; type: cell membranes
T3 sequence (P19327 whole entry): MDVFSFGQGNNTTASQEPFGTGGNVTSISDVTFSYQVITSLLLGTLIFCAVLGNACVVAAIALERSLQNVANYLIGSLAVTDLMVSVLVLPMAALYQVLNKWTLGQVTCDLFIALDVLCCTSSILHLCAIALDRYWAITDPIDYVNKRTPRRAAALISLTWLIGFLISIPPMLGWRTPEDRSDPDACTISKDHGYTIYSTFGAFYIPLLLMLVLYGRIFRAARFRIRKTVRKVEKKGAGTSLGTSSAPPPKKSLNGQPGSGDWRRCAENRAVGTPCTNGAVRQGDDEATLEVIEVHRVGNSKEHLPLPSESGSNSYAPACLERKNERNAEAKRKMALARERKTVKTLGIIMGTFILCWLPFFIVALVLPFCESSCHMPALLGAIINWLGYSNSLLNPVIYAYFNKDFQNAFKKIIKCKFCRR
How it was run: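 Rat cortex membranes, pre-incubated 10 min at 37 °C to remove endogenous 5-HT, stored at –80 °C, then resuspended in 50 mM Tris-HCl pH 7.4 (0.2–0.3 mg protein). GF/C filtration, scintillation counting.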

[4] = molecular target: T1, Adrenergic receptor alpha-1; experiment: Intrinsic activity against Alpha-1 adrenergic receptor expressed as displacement of [3H]prazosin from rat cerebral cortex membrane in the absence of 1 nM GTP; type: tissue-based; how it was run: as §1
[5] = molecular target: T1, Adrenergic receptor alpha-1; experiment: Binding affinity against Alpha-1 adrenergic receptor by displacing [3H]prazosin radioligand in rat cortex membrane.; type: cell membranes, Brain
[6] = molecular target: T1, Adrenergic receptor alpha-1; experiment: Intrinsic activity for displacement of [3H]- prazosin from Alpha-1 adrenergic receptor of rat cerebral cortex membrane in the absence of 1 nM GTP; type: tissue-based
[7] = molecular target: T1, Adrenergic receptor alpha-1; experiment: Intrinsic activity for displacement of [3H]- prazosin from Alpha-1 adrenergic receptor of rat cerebral cortex membrane in the presence of 1 nM GTP; type: tissue-based

Ki [1]	Ki [2]	Ki [3]	Ki [4]	Ki [5]	Ki [6]	Ki [7]	Compound
0.0016 µM	0.02 µM	0.253 µM	0.001 µM	–	–	–	COc1ccccc1N1CCN(CCCCn2nc(-n3ccc4ccccc43)ccc2=O)CC1
–	0.0245 µM	0.123 µM	–	0.0046 µM	0.0049 µM	0.00833 µM	O=c1ccc(-n2ccnc2)nn1CCCCCCCN1CCN(c2ccccc2Cl)CC1
